# Source: article PMC4437839 (Chemical research in toxicology, 2015)
# Entries after “also recorded” stand apart in the source; their conditions may differ.
# Tests used:
# [1] = biological target: albumin in human hepatocytes culture (Homo sapiens, UniProt P02768); test: Albumin PhIP adducts and Cys34SO3H in human hepatocytes; format: cell-based
# Summary of the method: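 Primary human hepatocytes (two-step collagenase perfusion) seeded at 3×10^6 viable cells/19.5-cm2 dish in Williams' medium with βME-pre-reduced human albumin (1 g/L) replacing FCS; exposed 24 h to PhIP or 1:1 PhIP:[2H5]-PhIP (50 µM). Medium albumin ethyl acetate-extracted, ethanol-precipitated, kit-isolated, desalted; trypsin/chymotrypsin digested (37 °C, 20 h); C18 SPE; mass-tag data-dependent, then targeted UPLC-ESI/MS2.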
# Hb = conditions: humans, radiolabelled 14C-PhIP; cited from earlier work
# albumin = conditions: humans; cited from earlier work
# 2′-Deoxyguanosine (dG) = test: Trapping reactive N-oxidized electrophiles of PhIP with dG; conditions: 42 nmol, dG 1 mg/mL, pH 8.0, 37 °C, 1 h; total ion counts at MS3 (Fig. 3)
# albumin in human plasma = albumin in human plasma (Homo sapiens, UniProt P02768); conditions: for level of LQQC*[SOPhIP]PF formed, comparison between the three metabolites: albumin in human plasma or commercial human albumin, p=0.231, one-way ANOVA; for LQQC*[SO2PhIP]PFEDHVK levels, N-acetoxy-PhIP versus HONH-PhIP: human plasma, p>0.05, t-test
# Chain of albumin in human plasma (P02768 25-609): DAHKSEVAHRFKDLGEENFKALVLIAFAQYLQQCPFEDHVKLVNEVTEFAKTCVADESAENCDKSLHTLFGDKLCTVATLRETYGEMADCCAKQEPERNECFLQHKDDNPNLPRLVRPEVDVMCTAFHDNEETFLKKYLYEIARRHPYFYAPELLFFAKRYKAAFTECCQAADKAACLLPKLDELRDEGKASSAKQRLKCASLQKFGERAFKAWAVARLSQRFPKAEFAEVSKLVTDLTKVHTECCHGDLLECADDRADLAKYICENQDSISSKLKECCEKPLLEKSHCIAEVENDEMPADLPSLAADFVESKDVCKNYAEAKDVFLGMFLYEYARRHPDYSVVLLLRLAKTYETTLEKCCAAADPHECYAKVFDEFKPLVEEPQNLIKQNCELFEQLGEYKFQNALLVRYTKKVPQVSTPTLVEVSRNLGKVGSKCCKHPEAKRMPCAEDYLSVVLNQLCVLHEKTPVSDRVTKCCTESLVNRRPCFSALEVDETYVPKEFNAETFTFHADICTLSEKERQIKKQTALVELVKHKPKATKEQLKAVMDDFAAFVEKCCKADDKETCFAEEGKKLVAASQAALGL
# NAT1 = conditions: cited from earlier work
# NAT2 = conditions: cited from earlier work
# SULT1A1 = conditions: cited from earlier work
# [2] = N-sulfooxy-PhIP modified albumin, unpublished observations
# Chain of albumin in human hepatocytes culture (P02768 25-609): as above
compound,measurement,setting,value
"Cn1c(N)nc2ncc(-c3ccccc3)cc21 [PhIP, 2-amino-1-methyl-6-phenylimidazo[4,5-b]pyridine]",PhIP and 5-HO-PhIP in the proteolytic digests of albumin,"[1]; PhIP 50 µM, 24 h (Figs. 8A, 8B)",detected
same,Y*[desaminoPhIP]TK (Tyr411) and LQQC*[desaminoPhIP]PF (Cys34) adducts,"[1]; PhIP 50 µM, tryptic/chymotryptic digest (Fig. 9)",both adducts were identified
same,albumin-PhIP peptide adducts at Cys34 or Trp214,"[1]; PhIP or PhIP:[2H5]-PhIP 50 µM, 24 h, data-dependent and targeted MS2",failed to detect; also recorded: below the limit of detection
same,LQQC*[SO2PhIP]PFEDHVK after m-CPBA oxidation of albumin,"[1]; albumin isolated from hepatocytes, targeted MS2",failed to detect; also recorded: not detected
same,PhIP binding to Hb,Hb,very low
same,binding of PhIP to albumin,albumin,up to several percent of the ingested dose
"Cn1c(NOS(=O)(=O)O)nc2ncc(-c3ccccc3)cc21 [N-sulfooxy-PhIP, N-sulfooxy-2-amino-1-methyl-6-phenylimidazo[4,5-b]pyridine]",relative amount of dG-C8-PhIP formation,2′-Deoxyguanosine (dG),lower level
same,level of W[PhIP] adduct relative to signal of C[SO2PhIP],"albumin in human plasma; 3-enzyme digest, ion counts (Fig. 7)",about half
same,"ion counts of H[PhIP], fold lower than counts of W[PhIP]",albumin in human plasma; [2],5 folder
same,"ion counts of H[PhIP], fold lower than ion counts of C[SO2PhIP]",albumin in human plasma; [2],10 fold
same,"level of LQQC*[SOPhIP]PF formed, comparison between the three metabolites",albumin in human plasma,no statistically significant difference
same,level of Trp[PhIP] relative to N-acetoxy-PhIP or HONH-PhIP treated human plasma,"albumin in human plasma; pronase E/leucine aminopeptidase/prolidase digest, ion counts (Fig. 7B)",3 x
"Cn1c(NO)nc2ncc(-c3ccccc3)cc21 [HONH-PhIP, 2-hydroxyamino-1-methyl-6-phenylimidazo[4,5-b]pyridine]",relative amount of dG-C8-PhIP formation,2′-Deoxyguanosine (dG),lastly
same,"level of LQQC*[SOPhIP]PF formed, comparison between the three metabolites",albumin in human plasma,no statistically significant difference
same,"LQQC*[SO2PhIP]PFEDHVK levels, N-acetoxy-PhIP versus HONH-PhIP",albumin in human plasma,no significant difference
same,bioactivation by NAT1,NAT1,poorly bioactivated
same,bioactivation by NAT2,NAT2,poorly bioactivated
same,bioactivation by SULT1A1,SULT1A1,highly effective
"CC(=O)ONc1nc2ncc(-c3ccccc3)cc2n1C [N-acetoxy-PhIP, N-(acetyloxy)-2-amino-1-methyl-6-phenylimidazo[4,5-b]pyridine, reference compound]",relative amount of dG-C8-PhIP formation,2′-Deoxyguanosine (dG),greatest amount
same,"level of LQQC*[SOPhIP]PF formed, comparison between the three metabolites",albumin in human plasma,no statistically significant difference
same,"LQQC*[SO2PhIP]PFEDHVK levels, N-acetoxy-PhIP versus HONH-PhIP",albumin in human plasma,no significant difference
